Test results reported in PMC7161550 (British Journal of Pharmacology, 2020).
Where “and” joins values, the source holds several entries; their conditions need not be identical. Identical values can stand only once.

Legend:
[1] = GLP rat toxicology studies; format: in vivo; conditions: 100 mg·kg^−1, assuming brain:plasma ratio of 1:5
human OAT1 = human OAT1 (Homo sapiens, UniProt Q4U2R8); test: Transporter inhibition, probe substrate accumulation; format: in vitro ADME; conditions: 0.033–33.3 μM
human OAT1, sequence (Q4U2R8 whole entry): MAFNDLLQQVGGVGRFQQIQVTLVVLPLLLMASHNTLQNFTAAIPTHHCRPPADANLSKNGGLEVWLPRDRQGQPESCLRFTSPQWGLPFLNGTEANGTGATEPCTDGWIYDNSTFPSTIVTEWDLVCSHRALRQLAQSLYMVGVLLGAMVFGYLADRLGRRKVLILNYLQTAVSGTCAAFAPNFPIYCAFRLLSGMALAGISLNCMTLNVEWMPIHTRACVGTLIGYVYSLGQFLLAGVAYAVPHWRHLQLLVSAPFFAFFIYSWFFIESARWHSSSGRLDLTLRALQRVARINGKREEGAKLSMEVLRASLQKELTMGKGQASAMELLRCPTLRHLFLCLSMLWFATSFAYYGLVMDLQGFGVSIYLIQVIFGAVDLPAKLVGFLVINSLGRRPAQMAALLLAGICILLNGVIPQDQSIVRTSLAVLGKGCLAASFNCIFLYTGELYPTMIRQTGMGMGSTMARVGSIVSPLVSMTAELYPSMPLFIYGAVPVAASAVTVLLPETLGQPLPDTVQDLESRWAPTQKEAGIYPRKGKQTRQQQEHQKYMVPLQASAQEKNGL
How it was run: (§1)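 Inhibition of probe substrate accumulation in transfected cells: CHO‑K1 for OAT1 and OCT1; HEK293 for OAT3, OATP1B1 and OATP1B3; MDCKII for OCT2, MATE1 and MATE2‑K. Each transporter's activity was confirmed with a positive control substrate or inhibitor.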

CaI‐PLA2 (PLA2G6) = CaI‐PLA2 (PLA2G6) (Rattus norvegicus, UniProt P97570); test: ABPP ex vivo, rat brain after oral BIA 10‐2474; format: in vivo
CaI‐PLA2 (PLA2G6), sequence (P97570 whole entry): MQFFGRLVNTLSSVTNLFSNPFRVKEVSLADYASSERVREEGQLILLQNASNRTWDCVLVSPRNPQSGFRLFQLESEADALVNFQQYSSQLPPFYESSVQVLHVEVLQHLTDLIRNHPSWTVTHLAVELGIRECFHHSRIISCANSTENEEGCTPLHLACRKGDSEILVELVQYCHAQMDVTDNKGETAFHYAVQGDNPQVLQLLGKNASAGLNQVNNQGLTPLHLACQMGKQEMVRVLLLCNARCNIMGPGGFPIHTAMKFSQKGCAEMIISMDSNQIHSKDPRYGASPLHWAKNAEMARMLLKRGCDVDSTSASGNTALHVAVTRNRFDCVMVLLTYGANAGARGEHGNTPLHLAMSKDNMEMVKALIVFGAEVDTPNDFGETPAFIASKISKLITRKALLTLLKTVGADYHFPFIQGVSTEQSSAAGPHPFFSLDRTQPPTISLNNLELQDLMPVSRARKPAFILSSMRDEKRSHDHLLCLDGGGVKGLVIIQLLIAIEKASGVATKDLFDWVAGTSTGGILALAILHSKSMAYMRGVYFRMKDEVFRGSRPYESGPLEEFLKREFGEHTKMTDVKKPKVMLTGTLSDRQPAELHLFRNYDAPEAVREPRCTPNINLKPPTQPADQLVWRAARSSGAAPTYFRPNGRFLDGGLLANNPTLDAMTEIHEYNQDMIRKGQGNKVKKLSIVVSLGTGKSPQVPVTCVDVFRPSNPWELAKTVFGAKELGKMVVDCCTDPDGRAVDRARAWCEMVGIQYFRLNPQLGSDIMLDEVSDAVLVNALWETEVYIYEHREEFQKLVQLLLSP

BCRP = target: T1, BCRP (Homo sapiens, UniProt Q9UNQ0); test: Bidirectional permeability in MDCKII‐BCRP monolayers; format: in vitro ADME
T1 sequence (Q9UNQ0 1-655): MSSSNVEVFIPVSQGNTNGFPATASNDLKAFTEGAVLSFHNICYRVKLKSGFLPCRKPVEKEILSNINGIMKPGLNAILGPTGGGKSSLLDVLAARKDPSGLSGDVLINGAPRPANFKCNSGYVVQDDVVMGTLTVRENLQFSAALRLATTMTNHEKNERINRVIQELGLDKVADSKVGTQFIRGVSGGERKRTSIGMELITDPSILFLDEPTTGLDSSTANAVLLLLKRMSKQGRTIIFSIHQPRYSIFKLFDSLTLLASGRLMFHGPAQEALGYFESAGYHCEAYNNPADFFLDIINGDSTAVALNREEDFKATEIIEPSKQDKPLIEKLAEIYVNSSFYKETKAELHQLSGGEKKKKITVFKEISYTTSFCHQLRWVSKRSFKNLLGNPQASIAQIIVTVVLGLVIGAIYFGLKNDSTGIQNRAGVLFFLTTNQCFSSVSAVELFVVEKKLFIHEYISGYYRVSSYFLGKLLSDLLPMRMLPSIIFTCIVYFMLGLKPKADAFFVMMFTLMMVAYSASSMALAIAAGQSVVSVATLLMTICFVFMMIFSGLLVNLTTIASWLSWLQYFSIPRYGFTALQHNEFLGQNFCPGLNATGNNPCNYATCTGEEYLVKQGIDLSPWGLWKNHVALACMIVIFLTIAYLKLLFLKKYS
How it was run: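 Test compound (10 μM) permeability was measured in A–B and B–A directions across MDCKII‑BCRP and parental MDCKII monolayers. 3H‑prazosin (1 μM) served as positive control, with a BCRP inhibitor at 1 μM. Net efflux ratio = ER(BCRP) − ER(MDCKII).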

[2] = format: in vivo; conditions: rat, 10 mg·kg^−1 p.o.
CYP2C9 = CYP2C9 (Homo sapiens, UniProt P11712); test: CYP inhibition, pooled human liver microsomes; format: in vitro ADME; conditions: 0.33–99.2 μM, co‐ and pre‐incubation
CYP2C9, sequence (P11712 whole entry): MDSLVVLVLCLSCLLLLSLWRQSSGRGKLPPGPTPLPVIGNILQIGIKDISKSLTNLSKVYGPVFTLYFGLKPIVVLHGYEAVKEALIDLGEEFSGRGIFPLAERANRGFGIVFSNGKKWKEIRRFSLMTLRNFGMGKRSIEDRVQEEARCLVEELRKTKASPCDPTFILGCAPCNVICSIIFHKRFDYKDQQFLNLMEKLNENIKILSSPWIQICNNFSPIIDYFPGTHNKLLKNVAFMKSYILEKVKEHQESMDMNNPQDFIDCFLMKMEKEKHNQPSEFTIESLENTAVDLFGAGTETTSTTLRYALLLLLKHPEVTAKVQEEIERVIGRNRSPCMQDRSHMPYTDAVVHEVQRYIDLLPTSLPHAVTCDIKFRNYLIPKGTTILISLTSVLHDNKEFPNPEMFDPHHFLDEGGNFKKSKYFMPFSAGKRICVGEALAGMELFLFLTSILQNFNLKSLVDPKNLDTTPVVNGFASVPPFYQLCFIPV
How it was run: (§2)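 The rate of metabolite formation was measured; testosterone was one CYP3A4 substrate. Controls: solvent vehicle, enzyme-selective inhibitors, mechanism-based inhibitors. Analysis by HPLC with online radio-detection or LC/MS/MS.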

OAT3 = OAT3 (Homo sapiens, UniProt Q8TCC7); test: Transporter inhibition, probe substrate accumulation; format: in vitro ADME; conditions: HEK293 cells stably transfected with OAT3
How it was run: as §1

CYP2C8 = CYP2C8 (Homo sapiens, UniProt P10632); test: CYP inhibition, pooled human liver microsomes; format: in vitro ADME; conditions: 0.33–99.2 μM, co‐ and pre‐incubation
CYP2C8, sequence (P10632 whole entry): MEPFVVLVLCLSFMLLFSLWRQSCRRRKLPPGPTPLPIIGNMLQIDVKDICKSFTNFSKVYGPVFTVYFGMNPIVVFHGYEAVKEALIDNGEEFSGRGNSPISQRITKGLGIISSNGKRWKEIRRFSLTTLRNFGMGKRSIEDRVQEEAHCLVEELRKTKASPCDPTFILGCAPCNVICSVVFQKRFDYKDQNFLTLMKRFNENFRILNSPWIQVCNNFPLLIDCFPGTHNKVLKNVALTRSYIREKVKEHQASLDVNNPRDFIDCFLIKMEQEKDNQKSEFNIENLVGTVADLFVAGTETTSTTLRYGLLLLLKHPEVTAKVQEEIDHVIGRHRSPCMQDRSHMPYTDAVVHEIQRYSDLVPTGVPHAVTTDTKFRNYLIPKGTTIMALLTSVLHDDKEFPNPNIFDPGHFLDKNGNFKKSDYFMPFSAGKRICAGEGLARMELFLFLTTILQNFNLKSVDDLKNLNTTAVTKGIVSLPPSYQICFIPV
How it was run: as §2

CYP2C19 = CYP2C19 (Homo sapiens, UniProt P33261); test: CYP inhibition, pooled human liver microsomes; format: in vitro ADME; conditions: 0.33–99.2 μM, co‐ and pre‐incubation
How it was run: as §2

human OATP1B1 = human OATP1B1 (Homo sapiens, UniProt Q9Y6L6); test: Transporter inhibition, probe substrate accumulation; format: in vitro ADME; conditions: 0.033–33.3 μM
human OATP1B1, sequence (Q9Y6L6 whole entry): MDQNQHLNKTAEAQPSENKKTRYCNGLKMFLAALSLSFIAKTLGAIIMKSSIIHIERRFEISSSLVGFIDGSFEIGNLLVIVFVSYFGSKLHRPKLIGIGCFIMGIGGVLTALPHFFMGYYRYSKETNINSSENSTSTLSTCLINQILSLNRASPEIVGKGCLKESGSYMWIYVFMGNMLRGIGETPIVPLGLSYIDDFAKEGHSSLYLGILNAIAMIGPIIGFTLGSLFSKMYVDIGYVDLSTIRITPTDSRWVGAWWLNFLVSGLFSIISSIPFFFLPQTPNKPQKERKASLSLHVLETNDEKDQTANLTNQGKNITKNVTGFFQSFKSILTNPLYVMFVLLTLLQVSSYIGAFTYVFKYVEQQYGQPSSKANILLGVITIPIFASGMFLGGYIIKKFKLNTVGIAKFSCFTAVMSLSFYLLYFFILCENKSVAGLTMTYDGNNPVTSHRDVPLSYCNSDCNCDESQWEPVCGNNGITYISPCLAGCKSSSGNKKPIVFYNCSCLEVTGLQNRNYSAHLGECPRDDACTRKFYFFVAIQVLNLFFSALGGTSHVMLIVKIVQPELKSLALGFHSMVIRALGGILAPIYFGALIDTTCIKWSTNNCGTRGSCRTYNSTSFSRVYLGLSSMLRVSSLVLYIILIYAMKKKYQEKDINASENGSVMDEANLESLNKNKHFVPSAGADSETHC
How it was run: as §1

human MATE2-K = human MATE2-K (Homo sapiens, UniProt Q86VL8); test: as above; format: in vitro ADME
human MATE2-K, sequence (Q86VL8 1-566 isoform Q86VL8-3): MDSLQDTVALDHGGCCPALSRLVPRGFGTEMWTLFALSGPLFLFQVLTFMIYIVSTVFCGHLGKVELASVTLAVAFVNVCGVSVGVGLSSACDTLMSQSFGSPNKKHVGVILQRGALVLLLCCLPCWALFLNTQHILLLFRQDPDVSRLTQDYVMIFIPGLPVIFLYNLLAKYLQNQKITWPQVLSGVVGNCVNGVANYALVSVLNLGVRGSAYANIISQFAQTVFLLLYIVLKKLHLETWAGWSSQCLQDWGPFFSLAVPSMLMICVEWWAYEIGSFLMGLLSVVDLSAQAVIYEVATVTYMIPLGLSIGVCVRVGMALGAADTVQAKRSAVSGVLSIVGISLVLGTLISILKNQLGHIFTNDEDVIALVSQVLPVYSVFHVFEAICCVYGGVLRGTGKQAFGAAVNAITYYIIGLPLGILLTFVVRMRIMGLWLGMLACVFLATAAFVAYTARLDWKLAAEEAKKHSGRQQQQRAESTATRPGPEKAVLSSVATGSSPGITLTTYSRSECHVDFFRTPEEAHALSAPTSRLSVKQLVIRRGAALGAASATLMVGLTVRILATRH
How it was run: as §1

CYP2B6 = CYP2B6 (Homo sapiens, UniProt P20813); test: CYP inhibition, pooled human liver microsomes; format: in vitro ADME; conditions: 0.33–99.2 μM, co‐ and pre‐incubation
How it was run: as §2

OCT2 = OCT2 (Homo sapiens, UniProt O15244); test: Transporter inhibition, probe substrate accumulation; format: in vitro ADME; conditions: MDCKII cells stably transfected with OCT2
How it was run: as §1

OCT1 = OCT1 (Homo sapiens, UniProt O15245); test: as above; format: in vitro ADME; conditions: CHO-K1 cells stably transfected with OCT1
How it was run: as §1

SHRSP = test: Stroke‐prone spontaneously hypertensive rats; format: in vivo, rat; conditions: 30 mg·kg^−1 p.o. daily
How it was run: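 SHRSP rats on stroke-prone diet with high-salt intake, n = 30 per group, received daily oral 0.2% HPMC vehicle or test compound at 30 mg·kg−1 in 0.2% HPMC (4 ml·kg−1). Normal-diet, tap-water controls (n = 10) received vehicle. Dosing continued until about half of either treated group had died; surviving rats' brains were examined histologically.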

[3] = tested on: brain 2‐arachidonoylglycerol (2‐AG); test: 2‐arachidonoylglycerol; format: in vivo; conditions: mouse, 10 mg·kg^−1 p.o.
How it was run: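 Frozen brains were thawed at 4°C and weighed. Each sample was extracted with chloroform:MeOH (2:1) plus 0.1 M phosphate buffer, pH 5.6. Deuterated internal standards were spiked in: AEA‑d8, PEA‑d4 and OEA‑d2 for the fatty acid amides, and 2‑AG‑d8 for 2‑AG.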

rat brain = test: Brain histopathology and behaviour in rats dosed 1 to 28 days; format: in vivo; conditions: rat, 10, 30 or 100 mg·kg^−1·day^−1 p.o.
CYP1A2 = CYP1A2 (Homo sapiens, UniProt P05177); test: CYP inhibition, pooled human liver microsomes; format: in vitro ADME; conditions: 0.33–99.2 μM, co‐ and pre‐incubation
CYP1A2, sequence (P05177 whole entry): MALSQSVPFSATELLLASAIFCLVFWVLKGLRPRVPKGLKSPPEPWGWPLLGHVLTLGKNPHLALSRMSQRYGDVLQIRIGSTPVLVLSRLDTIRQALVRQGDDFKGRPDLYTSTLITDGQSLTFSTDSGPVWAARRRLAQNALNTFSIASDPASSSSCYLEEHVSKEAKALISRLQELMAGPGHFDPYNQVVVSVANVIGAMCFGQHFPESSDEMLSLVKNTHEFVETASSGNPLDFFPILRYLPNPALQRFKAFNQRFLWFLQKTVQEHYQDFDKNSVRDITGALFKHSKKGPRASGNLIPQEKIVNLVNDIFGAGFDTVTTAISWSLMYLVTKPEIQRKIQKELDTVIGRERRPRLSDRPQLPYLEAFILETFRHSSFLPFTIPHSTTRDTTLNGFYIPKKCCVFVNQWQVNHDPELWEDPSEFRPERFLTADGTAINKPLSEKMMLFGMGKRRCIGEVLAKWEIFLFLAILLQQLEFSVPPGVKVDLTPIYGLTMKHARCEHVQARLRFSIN
How it was run: as §2

CYP2A6 = CYP2A6 (Homo sapiens, UniProt P11509); test: CYP inhibition, pooled human liver microsomes; format: in vitro ADME; conditions: 0.33–99.2 μM, co‐ and pre‐incubation
How it was run: as §2

CYP3A4 = CYP3A4 (Homo sapiens, UniProt P08684); test: CYP inhibition, pooled human liver microsomes; format: in vitro ADME
CYP3A4, sequence (P08684 whole entry): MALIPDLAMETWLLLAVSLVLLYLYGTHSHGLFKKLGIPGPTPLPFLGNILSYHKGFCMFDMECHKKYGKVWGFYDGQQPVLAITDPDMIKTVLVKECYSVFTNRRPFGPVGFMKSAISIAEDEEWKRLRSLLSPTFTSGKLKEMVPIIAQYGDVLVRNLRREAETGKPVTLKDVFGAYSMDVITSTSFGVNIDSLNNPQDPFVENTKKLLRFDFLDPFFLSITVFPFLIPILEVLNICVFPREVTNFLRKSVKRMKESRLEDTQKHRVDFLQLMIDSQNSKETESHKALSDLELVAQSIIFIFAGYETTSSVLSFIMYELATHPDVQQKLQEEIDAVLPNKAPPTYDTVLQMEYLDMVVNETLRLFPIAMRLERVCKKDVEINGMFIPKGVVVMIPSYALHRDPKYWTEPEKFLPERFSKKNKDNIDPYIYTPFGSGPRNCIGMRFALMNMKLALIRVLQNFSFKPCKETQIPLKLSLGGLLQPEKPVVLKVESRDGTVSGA
How it was run: as §2

CN(C(=O)n1cnc(-c2ccc[n+]([O-])c2)c1)C1CCCCC1 [BIA 10‐2474, 3‐(1‐(cyclohexyl (methyl)carbamoyl)‐1H‐imidazol‐4‐yl)pyridine 1‐oxide]
maximum brain concentrations (suggested) [1]: around 20 μM | effect on OAT1‐mediated probe substrate accumulation (human OAT1): did not influence | rats in which PLA2g6 was completely inhibited (CaI‐PLA2 (PLA2G6); 30 mg·kg^−1): four out of six rats | rats in which PLA2g6 was completely inhibited (CaI‐PLA2 (PLA2G6); 100 mg·kg^−1): three out of six rats | efflux ratio (BCRP; highest observed net efflux ratio (ERBCRP‐ERMDCKII), 10 and 1 μM): 5.7 | efflux ratio (BCRP; net ER, MDCKII‐BCRP, without inhibitor): 4.95 | efflux ratio (BCRP; with Ko143 1 μM, net ER, MDCKII‐BCRP, with 1 μM of Ko143): 0.03 | level in all brain sections ([2]; 24 hr after acute and 24, 48 and 72 hr after chronic administration): < 50 ng·g^−1 of tissue | brain levels, acute versus repeated oral administration ([2]; any brain region and time point): no significant differences | inhibitory effect on CYP2C9 (CYP2C9): did not exhibit any inhibitory effects | inhibition (OAT3): 34% | inhibitory effect on CYP2C8 (CYP2C8): did not exhibit any inhibitory effects | inhibitory effect on CYP2C19 (CYP2C19): did not exhibit any inhibitory effects | effect on OATP1B1‐mediated probe substrate accumulation (human OATP1B1): did not influence | maximum inhibition, MATE2‐K (human MATE2-K): 59% | IC50 (human MATE2-K; IC50, MATE2‐K‐mediated probe substrate accumulation): 3.43 µM and 3.4 µM | inhibitory effect on CYP2B6 (CYP2B6): did not exhibit any inhibitory effects | inhibition at 10 μg·ml^−1 (OCT2): 25% | inhibition at 10 μg·ml^−1 (OCT1): 26% | effect on mortality rate compared with vehicle (SHRSP; log‐rank test P = .1882): no effect | surviving rats with haemorrhage in the hippocampus and dorsal cortex (SHRSP; vehicle three of the 14): Three of the 17 | brain 2‐AG level ([3]; 1 hr, vehicle 45.1 ± 7.9): 30.4 ± 11.7 µg/g | brain 2‐AG level ([3]; 4 hr, vehicle 40.9 ± 3.4): 44.5 ± 4.9 µg/g | brain 2‐AG level ([3]; 8 hr, vehicle 39.0 ± 13.2): 34.9 ± 7.7 µg/g | brain 2‐AG level ([3]; 24 hr, vehicle 38.0 ± 5.7): 31.4 ± 9.4 µg/g | brain histopathology (rat brain): no abnormalities | overt behavioural abnormalities during treatment (rat brain): none of the animals used in this study showed any overt behavioural abnormalities | inhibitory effect on CY1A2 (CYP1A2): did not exhibit any inhibitory effects | inhibitory effect on CYP2A6 (CYP2A6): did not exhibit any inhibitory effects | inhibitory effect on CYP3A4 [midazolam] (CYP3A4; 0.33–99.2 μM, co‐ and pre‐incubation): did not exhibit any inhibitory effects | inhibition of CYP3A4 (testosterone as substrate) (CYP3A4; co‐incubation): minor inhibition | inhibition of CYP3A4 (testosterone as substrate) (CYP3A4; pre‐incubation with BIA 10‐2474): no effect
